From ChEMBL document CHEMBL4382192, “Discovery of a potent dual ALK and EGFR T790M inhibitor” (Eur J Med Chem, 2017)

Legend:
[1] = Drug uptake in mouse plasma at 10 mg/kg, po after 2 hrs; type: ADME, organism-based
[2] = system: Tyrosine-protein kinase ABL1 (Homo sapiens), P00519 [F317L]; assay: Binding affinity to human non-phosphorylated ABL1 F317L mutant (S229 to K512 residues) expressed in mammalian expression system assessed as residual binding level at 1 uM by Kinomescan method relative to control
Summary of the method: (§1)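 Kinome-wide selectivity panel run by the KINOMEscan method, with the test compound at a single concentration of 1 μM. Wild-type and mutant kinases were profiled in the same screen.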

[3] = system: Tyrosine-protein kinase ABL1 (Homo sapiens), P00519 [Y253F]; assay: Binding affinity to human phosphorylated ABL1 Y253F mutant (S229 to K512 residues) expressed in mammalian expression system assessed as residual binding level at 1 uM by Kinomescan method relative to control; summary of the method: as §1
[4] = biological target: Activin receptor type-2A (Homo sapiens) (UniProt P27037); assay: Binding affinity to wild-type human ACVR2A (V171 to T499 residues) expressed in bacterial expression system assessed as residual binding level at 1 uM by Kinomescan method relative to control
[5] = biological target: Calcium/calmodulin-dependent protein kinase type 1G (Homo sapiens) (UniProt Q96NX5); assay: Binding affinity to wild-type human partial length CAMK1G (M1 to A342 residues) expressed in bacterial expression system assessed as residual binding level at 1 uM by Kinomescan method relative to control
[6] = biological target: Calcium/calmodulin-dependent protein kinase type II subunit alpha (Homo sapiens) (UniProt Q9UQM7); assay: Binding affinity to wild-type human partial length CAMK2A (M1 to K328 residues) expressed in bacterial expression system assessed as residual binding level at 1 uM by Kinomescan method relative to control
[7] = biological target: Cyclin-dependent kinase 9 (Homo sapiens) (UniProt P50750); assay: Binding affinity to wild-type human full length CDK9 (M1 to F372 residues) expressed in bacterial expression system assessed as residual binding level at 1 uM by Kinomescan method relative to control
[8] = biological target: Casein kinase I isoform gamma-1 (Homo sapiens) (UniProt Q9HCP0); assay: Binding affinity to wild-type human partial length CSNK1G1 (T15 to S353 residues) expressed in bacterial expression system assessed as residual binding level at 1 uM by Kinomescan method relative to control
[9] = system: Epidermal growth factor receptor (Homo sapiens), P00533 [UNDEFINED MUTATION]; assay: Binding affinity to human partial length EGFR L747-E749del/A750P mutant expressed in bacterial expression system assessed as residual binding level at 1 uM by Kinomescan method relative to control; summary of the method: as §1
[10] = biological target: Fibroblast growth factor receptor 4 (Homo sapiens) (UniProt P22455); assay: Binding affinity to wild-type human partial length FGFR4 (G402 to E713 residues) expressed in bacterial expression system assessed as residual binding level at 1 uM by Kinomescan method relative to control
[11] = biological target: Tyrosine-protein kinase ITK/TSK (Homo sapiens) (UniProt Q08881); assay: Binding affinity to wild-type human partial length ITK (R335 to L620 residues) expressed in bacterial expression system assessed as residual binding level at 1 uM by Kinomescan method relative to control
[12] = biological target: Macrophage-stimulating protein receptor (Homo sapiens) (UniProt Q04912); assay: Binding affinity to wild-type human partial length MST1R (I1057 to L1363 residues) expressed in bacterial expression system assessed as residual binding level at 1 uM by Kinomescan method relative to control
[13] = biological target: Serine/threonine-protein kinase Nek10 (Homo sapiens) (UniProt Q6ZWH5); assay: Binding affinity to wild-type human partial length NEK10 (L488 to R809 residues) expressed in mammalian expression system assessed as residual binding level at 1 uM by Kinomescan method relative to control
[14] = biological target: Mitogen-activated protein kinase kinase kinase 14 (Homo sapiens) (UniProt Q99558); assay: Binding affinity to wild-type human partial length NIK (L318 to P947 residues) expressed in mammalian expression system assessed as residual binding level at 1 uM by Kinomescan method relative to control
[15] = biological target: Serine/threonine-protein kinase NIM1 (Homo sapiens) (UniProt Q8IY84); assay: Binding affinity to wild-type human partial length NIM1 (Q44 to N355 residues) expressed in mammalian expression system assessed as residual binding level at 1 uM by Kinomescan method relative to control
[16] = system: Phosphatidylinositol 4,5-bisphosphate 3-kinase catalytic subunit alpha isoform (Homo sapiens), P42336 [M1043I]; assay: Binding affinity to human partial length PIK3CA M1043I mutant (R108 to N1068 residues) expressed in mammalian expression system assessed as residual binding level at 1 uM by Kinomescan method relative to control
[17] = system: Phosphatidylinositol 4,5-bisphosphate 3-kinase catalytic subunit alpha isoform (Homo sapiens), P42336 [Q546K]; assay: Binding affinity to human partial length PIK3CA Q546K mutant (R108 to N1068 residues) expressed in mammalian expression system assessed as residual binding level at 1 uM by Kinomescan method relative to control
[18] = biological target: Serine/threonine-protein kinase N2 (Homo sapiens) (UniProt Q16513); assay: Binding affinity to wild-type human partial length PKN2 (E634 to C984 residues) expressed in bacterial expression system assessed as residual binding level at 1 uM by Kinomescan method relative to control
[19] = system: Proto-oncogene tyrosine-protein kinase receptor Ret (Homo sapiens), P07949 [V804L]; assay: Binding affinity to human partial length RET V804L mutant (E713 to D1014 residues) expressed in bacterial expression system assessed as residual binding level at 1 uM by Kinomescan method relative to control; summary of the method: as §1
[20] = biological target: Ribosomal protein S6 kinase alpha-4 (Homo sapiens) (UniProt O75676); assay: Binding affinity to wild-type human partial length C-terminal RPS6KA4 kinase domain 2 (M375 to T705 residues) expressed in mammalian expression system assessed as residual binding level at 1 uM by Kinomescan method relative to control
[21] = biological target: Serine/threonine-protein kinase TAO1 (Homo sapiens) (UniProt Q7L7X3); assay: Binding affinity to wild-type human partial length TAOK1 (M1 to A320 residues) expressed in mammalian expression system assessed as residual binding level at 1 uM by Kinomescan method relative to control
[22] = biological target: NT-3 growth factor receptor (Homo sapiens) (UniProt Q16288); assay: Binding affinity to wild-type human partial length TRKC (Q531 to G825 residues) expressed in mammalian expression system assessed as residual binding level at 1 uM by Kinomescan method relative to control
[23] = biological target: Serine/threonine-protein kinase ULK1 (Homo sapiens) (UniProt O75385); assay: Binding affinity to wild-type human partial length ULK1 (M1 to T309 residues) expressed in mammalian expression system assessed as residual binding level at 1 uM by Kinomescan method relative to control
[24] = biological target: Tyrosine-protein kinase ZAP-70 (Homo sapiens) (UniProt P43403); assay: Binding affinity to wild-type human partial length ZAP70 (D20 to G299 residues) expressed in mammalian expression system assessed as residual binding level at 1 uM by Kinomescan method relative to control

Sequence of Proto-oncogene tyrosine-protein kinase receptor Ret (Homo sapiens), P07949 [V804L] (P07949 whole entry V804L, the tested form may be a part): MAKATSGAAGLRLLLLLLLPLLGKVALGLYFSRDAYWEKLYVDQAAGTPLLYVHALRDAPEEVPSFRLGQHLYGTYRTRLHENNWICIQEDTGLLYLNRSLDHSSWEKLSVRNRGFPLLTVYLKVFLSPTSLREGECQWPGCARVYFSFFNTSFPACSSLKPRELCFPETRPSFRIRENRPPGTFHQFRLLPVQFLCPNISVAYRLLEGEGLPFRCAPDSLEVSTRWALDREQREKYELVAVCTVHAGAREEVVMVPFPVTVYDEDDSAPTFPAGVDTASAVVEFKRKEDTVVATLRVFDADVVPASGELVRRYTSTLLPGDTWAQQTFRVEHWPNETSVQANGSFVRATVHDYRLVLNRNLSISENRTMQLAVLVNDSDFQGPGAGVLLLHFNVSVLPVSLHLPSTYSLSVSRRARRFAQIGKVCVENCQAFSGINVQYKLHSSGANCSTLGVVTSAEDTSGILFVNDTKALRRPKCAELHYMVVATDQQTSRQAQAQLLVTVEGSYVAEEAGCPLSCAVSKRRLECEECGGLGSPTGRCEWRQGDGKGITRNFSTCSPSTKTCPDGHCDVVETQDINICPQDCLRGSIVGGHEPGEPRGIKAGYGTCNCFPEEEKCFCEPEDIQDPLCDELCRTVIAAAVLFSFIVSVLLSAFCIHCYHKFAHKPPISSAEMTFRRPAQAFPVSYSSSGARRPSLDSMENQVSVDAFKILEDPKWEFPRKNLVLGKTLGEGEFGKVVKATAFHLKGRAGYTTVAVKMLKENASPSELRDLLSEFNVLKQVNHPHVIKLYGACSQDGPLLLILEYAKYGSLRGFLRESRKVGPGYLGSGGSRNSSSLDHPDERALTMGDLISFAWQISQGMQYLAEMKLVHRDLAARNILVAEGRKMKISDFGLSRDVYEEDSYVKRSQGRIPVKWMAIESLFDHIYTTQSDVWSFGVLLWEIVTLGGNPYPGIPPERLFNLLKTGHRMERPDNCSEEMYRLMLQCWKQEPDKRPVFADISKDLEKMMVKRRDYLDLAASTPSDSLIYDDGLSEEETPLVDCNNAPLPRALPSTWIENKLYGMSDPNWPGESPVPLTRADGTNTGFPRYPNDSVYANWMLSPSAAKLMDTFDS
Sequence of Mitogen-activated protein kinase kinase kinase 14 (Homo sapiens) (Q99558 whole entry, looked up, the tested form may be a part): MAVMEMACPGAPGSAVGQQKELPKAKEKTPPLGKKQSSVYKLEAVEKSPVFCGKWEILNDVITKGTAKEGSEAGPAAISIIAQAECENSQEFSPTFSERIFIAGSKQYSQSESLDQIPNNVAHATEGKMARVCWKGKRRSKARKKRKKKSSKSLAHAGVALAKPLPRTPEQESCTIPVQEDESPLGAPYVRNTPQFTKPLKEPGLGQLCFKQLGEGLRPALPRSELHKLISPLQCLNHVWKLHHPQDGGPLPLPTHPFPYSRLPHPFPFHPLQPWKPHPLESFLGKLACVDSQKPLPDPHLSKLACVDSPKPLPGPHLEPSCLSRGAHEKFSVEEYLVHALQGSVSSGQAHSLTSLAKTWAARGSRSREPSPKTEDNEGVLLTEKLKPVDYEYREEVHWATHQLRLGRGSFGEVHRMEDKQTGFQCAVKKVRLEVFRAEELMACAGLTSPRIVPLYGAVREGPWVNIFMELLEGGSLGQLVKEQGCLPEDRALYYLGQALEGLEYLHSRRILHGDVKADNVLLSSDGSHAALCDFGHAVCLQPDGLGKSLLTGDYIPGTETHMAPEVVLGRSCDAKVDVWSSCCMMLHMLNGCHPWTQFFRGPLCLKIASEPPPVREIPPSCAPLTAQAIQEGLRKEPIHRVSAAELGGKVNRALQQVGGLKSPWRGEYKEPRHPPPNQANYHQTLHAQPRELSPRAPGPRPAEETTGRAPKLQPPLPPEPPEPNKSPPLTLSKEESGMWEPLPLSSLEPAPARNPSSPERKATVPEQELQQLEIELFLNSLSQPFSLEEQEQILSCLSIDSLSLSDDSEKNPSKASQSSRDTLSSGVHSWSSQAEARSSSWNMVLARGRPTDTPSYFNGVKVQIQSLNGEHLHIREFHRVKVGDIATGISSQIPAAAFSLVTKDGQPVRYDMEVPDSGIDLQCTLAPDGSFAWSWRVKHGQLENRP
Sequence of Casein kinase I isoform gamma-1 (Homo sapiens) (Q9HCP0 whole entry, looked up, the tested form may be a part, canonical isoform): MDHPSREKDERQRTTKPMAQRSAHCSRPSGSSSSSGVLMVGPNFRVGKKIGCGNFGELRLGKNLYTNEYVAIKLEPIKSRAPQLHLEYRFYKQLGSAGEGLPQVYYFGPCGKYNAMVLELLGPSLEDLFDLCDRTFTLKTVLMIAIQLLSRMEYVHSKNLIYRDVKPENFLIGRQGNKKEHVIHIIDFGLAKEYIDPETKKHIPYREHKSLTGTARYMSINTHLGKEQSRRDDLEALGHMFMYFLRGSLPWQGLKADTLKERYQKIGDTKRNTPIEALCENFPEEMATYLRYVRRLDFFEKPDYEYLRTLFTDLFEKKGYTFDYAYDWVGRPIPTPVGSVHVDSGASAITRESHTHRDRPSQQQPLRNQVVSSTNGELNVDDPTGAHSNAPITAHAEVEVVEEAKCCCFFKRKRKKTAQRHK
Sequence of Serine/threonine-protein kinase TAO1 (Homo sapiens) (Q7L7X3 whole entry, the tested form may be a part): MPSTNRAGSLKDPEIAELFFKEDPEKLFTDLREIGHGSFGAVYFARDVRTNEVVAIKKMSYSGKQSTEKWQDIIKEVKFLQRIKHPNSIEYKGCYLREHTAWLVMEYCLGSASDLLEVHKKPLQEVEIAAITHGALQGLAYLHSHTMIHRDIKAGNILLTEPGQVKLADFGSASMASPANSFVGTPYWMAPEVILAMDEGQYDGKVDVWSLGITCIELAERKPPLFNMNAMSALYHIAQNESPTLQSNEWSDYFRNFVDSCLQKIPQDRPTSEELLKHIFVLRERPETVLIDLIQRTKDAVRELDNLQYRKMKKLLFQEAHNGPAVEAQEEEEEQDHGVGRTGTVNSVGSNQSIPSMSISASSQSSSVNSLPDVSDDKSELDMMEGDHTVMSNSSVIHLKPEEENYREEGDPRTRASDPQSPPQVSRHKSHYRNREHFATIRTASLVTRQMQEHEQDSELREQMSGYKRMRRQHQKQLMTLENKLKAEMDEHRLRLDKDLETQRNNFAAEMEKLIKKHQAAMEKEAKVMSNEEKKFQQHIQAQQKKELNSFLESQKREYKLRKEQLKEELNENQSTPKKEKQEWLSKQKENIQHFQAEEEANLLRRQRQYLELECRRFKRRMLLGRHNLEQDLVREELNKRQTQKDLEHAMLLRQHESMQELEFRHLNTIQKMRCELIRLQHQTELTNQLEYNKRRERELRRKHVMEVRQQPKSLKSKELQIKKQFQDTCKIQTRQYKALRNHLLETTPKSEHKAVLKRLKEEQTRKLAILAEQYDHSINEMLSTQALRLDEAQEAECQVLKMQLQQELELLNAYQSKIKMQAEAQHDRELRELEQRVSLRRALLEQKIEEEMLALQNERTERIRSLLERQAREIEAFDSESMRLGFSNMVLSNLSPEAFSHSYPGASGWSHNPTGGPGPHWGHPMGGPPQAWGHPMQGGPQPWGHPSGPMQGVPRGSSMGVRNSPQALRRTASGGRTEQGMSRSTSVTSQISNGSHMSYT
Sequence of Serine/threonine-protein kinase N2 (Homo sapiens) (Q16513 whole entry, looked up, the tested form may be a part): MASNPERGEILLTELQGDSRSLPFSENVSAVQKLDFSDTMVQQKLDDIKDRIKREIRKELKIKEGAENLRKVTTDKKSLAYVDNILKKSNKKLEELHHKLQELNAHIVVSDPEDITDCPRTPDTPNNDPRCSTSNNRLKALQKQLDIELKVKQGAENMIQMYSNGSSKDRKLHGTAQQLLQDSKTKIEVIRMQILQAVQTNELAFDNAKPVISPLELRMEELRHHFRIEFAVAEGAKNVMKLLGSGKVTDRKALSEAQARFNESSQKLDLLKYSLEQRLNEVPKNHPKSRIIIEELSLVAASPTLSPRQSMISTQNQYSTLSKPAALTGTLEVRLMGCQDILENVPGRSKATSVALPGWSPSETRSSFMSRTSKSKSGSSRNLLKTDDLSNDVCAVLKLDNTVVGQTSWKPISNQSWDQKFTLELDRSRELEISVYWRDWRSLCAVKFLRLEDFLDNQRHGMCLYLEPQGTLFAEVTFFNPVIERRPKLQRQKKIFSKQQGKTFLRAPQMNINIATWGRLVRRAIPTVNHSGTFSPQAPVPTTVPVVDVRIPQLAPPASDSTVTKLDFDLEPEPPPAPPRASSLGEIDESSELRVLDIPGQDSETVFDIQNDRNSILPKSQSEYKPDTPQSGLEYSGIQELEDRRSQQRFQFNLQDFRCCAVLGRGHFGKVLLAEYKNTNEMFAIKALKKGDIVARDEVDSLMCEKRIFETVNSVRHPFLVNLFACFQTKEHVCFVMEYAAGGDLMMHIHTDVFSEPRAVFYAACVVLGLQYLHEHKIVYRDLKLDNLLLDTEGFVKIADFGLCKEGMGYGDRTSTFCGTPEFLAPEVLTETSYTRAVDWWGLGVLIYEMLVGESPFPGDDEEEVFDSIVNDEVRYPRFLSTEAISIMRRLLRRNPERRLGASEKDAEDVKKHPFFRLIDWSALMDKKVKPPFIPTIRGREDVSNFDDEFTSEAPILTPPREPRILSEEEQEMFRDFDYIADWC
Sequence of Activin receptor type-2A (Homo sapiens) (P27037 whole entry, the tested form may be a part): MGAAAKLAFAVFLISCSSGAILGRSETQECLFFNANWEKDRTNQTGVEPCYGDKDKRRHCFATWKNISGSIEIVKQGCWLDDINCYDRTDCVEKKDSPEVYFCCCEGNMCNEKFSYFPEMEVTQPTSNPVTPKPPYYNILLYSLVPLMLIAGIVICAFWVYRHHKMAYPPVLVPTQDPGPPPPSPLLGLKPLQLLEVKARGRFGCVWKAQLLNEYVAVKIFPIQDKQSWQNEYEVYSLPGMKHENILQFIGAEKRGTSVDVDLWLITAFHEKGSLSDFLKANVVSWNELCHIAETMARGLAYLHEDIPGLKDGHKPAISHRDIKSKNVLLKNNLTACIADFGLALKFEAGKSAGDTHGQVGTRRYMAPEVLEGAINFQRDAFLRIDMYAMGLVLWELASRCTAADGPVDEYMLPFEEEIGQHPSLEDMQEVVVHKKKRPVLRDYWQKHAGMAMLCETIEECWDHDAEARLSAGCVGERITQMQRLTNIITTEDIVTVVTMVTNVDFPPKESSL

With C=CC(=O)Nc1cc(Nc2ncc(Cl)c(Nc3ccccc3S(=O)(=O)C(C)C)n2)c(OC)cc1N(C)CCN(C)C the concentration at 2 h [1] was 150 nM, the Activity [2] was 0.8% and the Activity [3] was 2.1%. It also gave an Activity [4] of 96%, an Activity [5] of 45% and an Activity [6] of 18%. For the same molecule, the Activity [7] was 80%, the Activity [8] was 74% and the Activity [9] was 0%. It also gave an Activity [10] of 9.6%, an Activity [11] of 0.1% and an Activity [12] of 100%. The Activity [13] was 28%, the Activity [14] was 91% and the Activity [15] was 100%. The Activity [16] was 84%, the Activity [17] was 83% and the Activity [18] was 70%. For the same molecule, the Activity [19] was 14%, the Activity [20] was 100% and the Activity [21] was 0.45%. It also gave an Activity [22] of 85%, an Activity [23] of 0.3% and an Activity [24] of 77%.
